The results in this text go back to ChEMBL document CHEMBL4699485, “Discovery and Development of SPR519 as a Potent, Selective, and Orally Bioavailable Inhibitor of PI3Kα and mTOR Kinases for the Treatment of Solid Tumors” (J Med Chem, 2020).

Series [1] in a line: AUC in Swiss mouse at 3 mg/kg, po via gavage by LC-MS/MS analysis. The arrangement: dose 3 mg/kg. Format: ADME, organism-based. To be noted: in vivo. The method, boiled down: (§1)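 Female Swiss mice (n=3/group), fasted overnight, given single oral gavage dose in 0.5% CMC/0.5% Tween 80 (10 mL/kg) at 1, 3 or 10 mg/kg. Serial blood sampling at 0.16–8 h into heparinized tubes. Plasma extracted with acetonitrile containing verapamil internal standard and quantified by LC-MS/MS. Cmax, Tmax, AUC and t1/2 derived from the concentration–time profile.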

Series [2] in a line: Elimination half life in Swiss mouse at 3 mg/kg, po via gavage by LC-MS/MS analysis. Particulars: in vivo, read-out: beta t1/2 (converted); call rule not given here. Format: ADME, organism-based. The method, boiled down: as §1
In series [3] the target is Voltage-gated inwardly rectifying potassium channel KCNH2 (Homo sapiens, UniProt Q12809). Kind of series: Inhibition of human ERG channel trafficking expressed in mammalian expression system at 1 to 30 uM by HERG-Lite assay. To be noted: dose 1-30 µM. The method, boiled down:
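HERG-lite assay scoring both channel blocking and trafficking inhibition, with test compound at 1, 10 and 30 µM. Geldanamycin (1 µM) served as the trafficking-inhibition reference and astemizole as the standard hERG binder.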

Series [4] concerns the target Cytochrome P450 3A4 (Homo sapiens, UniProt P08684). Kind of series: Inhibition of CYP3A4 in human liver microsomes using isoform-specific probe substrates preincubated for 5 mins followed by NADPH addition by LC-MS/MS analysis. Format: ADME. The method, boiled down:
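Human liver microsomes premixed with buffer and a CYP-specific FDA-recommended probe substrate, then spiked with inhibitor, in duplicate. After 5 min preincubation at 37 °C, reaction started with NADPH and run at 37 °C for a set time, then quenched. Metabolite formation quantified by HPLC/LC-MS/MS to derive the concentration giving 50% inhibition.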
For orientation: Microsomes from liver hold many membrane-bound enzymes, among them those of drug oxidation.

Series [5] addresses Phosphatidylinositol 4,5-bisphosphate 3-kinase catalytic subunit beta isoform (Homo sapiens) (UniProt P42338). As to the kind of experiment: Inhibition of human PI3kbeta at 1 uM using fluorescently labeled peptide substrate measured after 3 hrs by microfluidic mobility shift assay relative to control. The method, boiled down:
(§2)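 Single-concentration screen at 1 µM in duplicate, 1% final DMSO. Kinase (typically 1 nM), fluorescently labeled peptide substrate (typically 1 µM), ATP at Km and Mg²⁺ incubated about 3 h at 25 °C, then EDTA-quenched. Substrate and phosphorylated product separated by microfluidic electrophoresis and quantified by fluorescence.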

For series [6], the target named is Phosphatidylinositol 4-kinase beta (Homo sapiens) (UniProt Q9UBF8). As to the kind of experiment: Inhibition of human PI4kbeta at 1 uM using fluorescently labeled peptide substrate measured after 3 hrs by microfluidic mobility shift assay relative to control. Put shortly: as §2
Sequence of Phosphatidylinositol 4-kinase beta (Homo sapiens) (Q9UBF8 2-816 limits assumed): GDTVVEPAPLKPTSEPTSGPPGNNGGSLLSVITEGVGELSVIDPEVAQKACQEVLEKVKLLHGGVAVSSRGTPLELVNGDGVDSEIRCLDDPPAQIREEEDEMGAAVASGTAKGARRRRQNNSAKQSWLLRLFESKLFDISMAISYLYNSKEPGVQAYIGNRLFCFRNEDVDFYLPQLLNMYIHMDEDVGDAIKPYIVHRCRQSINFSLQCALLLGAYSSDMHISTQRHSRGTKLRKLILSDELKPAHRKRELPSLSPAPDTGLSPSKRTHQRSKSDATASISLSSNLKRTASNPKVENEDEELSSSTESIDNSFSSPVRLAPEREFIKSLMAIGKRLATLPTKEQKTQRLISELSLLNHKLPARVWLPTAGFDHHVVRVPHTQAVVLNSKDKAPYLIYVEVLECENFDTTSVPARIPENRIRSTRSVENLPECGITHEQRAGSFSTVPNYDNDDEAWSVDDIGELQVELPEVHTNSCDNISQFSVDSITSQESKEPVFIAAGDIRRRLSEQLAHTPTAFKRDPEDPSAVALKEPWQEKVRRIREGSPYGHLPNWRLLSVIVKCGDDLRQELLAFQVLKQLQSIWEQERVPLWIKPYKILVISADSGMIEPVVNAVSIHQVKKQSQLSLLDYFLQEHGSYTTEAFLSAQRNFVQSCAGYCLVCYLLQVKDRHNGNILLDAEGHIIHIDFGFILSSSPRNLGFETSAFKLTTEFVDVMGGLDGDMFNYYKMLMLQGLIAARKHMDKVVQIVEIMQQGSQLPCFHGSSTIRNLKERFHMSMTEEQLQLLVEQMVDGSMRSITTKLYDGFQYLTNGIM
Series [7] deals with Serine/threonine-protein kinase mTOR (Homo sapiens, UniProt P42345). As to the kind of experiment: Inhibition of human mTOR at 1 uM using fluorescently labeled peptide substrate measured after 3 hrs by microfluidic mobility shift assay relative to control. The method, boiled down: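 Single-concentration screen at 1 µM in duplicate wells, in a 23-kinase panel using microfluidic mobility shift. Compound was diluted from a 100x DMSO stock, with 1% DMSO final. Kinase (typically 1 nM), fluorescent peptide substrate (typically 1 µM), ATP at 1x Km and Mg2+ were incubated typically 3 h at 25 °C, then quenched with EDTA. Substrate and phospho-product were separated electrophoretically and quantified by fluorescence.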

Series [8] can be described thus: Cmax in Swiss mouse at 1 mg/kg, po via gavage by LC-MS/MS analysis. The series is classed as ADME, organism-based. The arrangement: route oral, dose 1 mg/kg. To be noted: in vivo. The method, boiled down:
as §1

Series [9] in a line: Tmax in Swiss mouse at 1 mg/kg, po via gavage by LC-MS/MS analysis. The series is classed as ADME, organism-based. Particulars: in vivo. Put shortly: (§3)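 Female Swiss mice (n=3/group) were fasted overnight, then gavaged with compound in 0.5% CMC/0.5% Tween 80 at 10 mL/kg. Serial blood samples at 0.16, 0.5, 1, 2, 4, 6 and 8 h were taken into heparinized tubes and spun to plasma. Plasma was extracted with acetonitrile containing verapamil (400 ng/mL) and quantified by LC-MS/MS against plasma calibration curves. Tmax was derived from the concentration–time profile.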

The nature of series [10]: Tmax in Swiss mouse at 10 mg/kg, po via gavage by LC-MS/MS analysis. Format: ADME, organism-based. To be noted: in vivo. The method, boiled down: as §3
Series [11] in a line: Elimination half life in Swiss mouse at 10 mg/kg, po via gavage by LC-MS/MS analysis. The series is classed as ADME, organism-based. Particulars: in vivo, read-out: beta t1/2 (converted). The method, boiled down:
as §1

The nature of series [12]: Toxicity in Swiss mouse assessed as piloerection at 30 mg/kg, po administered twice daily via gavage for 12 days and measured on day 9. Format: organism-based. To be noted: in vivo, 288 h, time 12 day. The method, boiled down:
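Female Swiss mice (4 treated, 2 controls) were gavaged twice daily for 12 days, with compound in 0.5% CMC and Tween 80. Clinical signs including body coat, body weight, temperature, feed intake and general activity were monitored daily.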

Series [13] can be described thus: Toxicity in Swiss mouse assessed as morphological changes in lung at 30 mg/kg, po administered twice daily via gavage for 5 days and measured post last dose. Format: organism-based. Particulars: in vivo, 120 h, time 5 day. The method, boiled down: (§4)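 Female Swiss mice (3 treated, 2 controls) were gavaged twice daily for 5 days, with compound in 0.5% CMC and Tween 80. After the last dosing the animals were sacrificed. Liver, kidney, lung, uterus and brain were excised and inspected visually for morphology and color change.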

The nature of series [14]: Toxicity in Swiss mouse assessed as morphological changes in brain at 30 mg/kg, po administered twice daily via gavage for 5 days and measured post last dose. The series is classed as organism-based. To be noted: in vivo, 120 h, time 5 day. The method, boiled down:
as §4

Series [15] is described as follows: Toxicity in Swiss mouse assessed as discoloration of kidney at 30 mg/kg, po administered twice daily via gavage for 5 days and measured post last dose. Particulars: in vivo, 120 h, time 5 day. Format: organism-based. The method, boiled down: as §4
The nature of series [16]: Toxicity in Swiss mouse assessed as discoloration of lung at 30 mg/kg, po administered twice daily via gavage for 5 days and measured post last dose. Format: organism-based. Particulars: in vivo, 120 h, time 5 day. The method, boiled down:
as §4

Series [17] is described as follows: Toxicity in Swiss mouse assessed as discoloration of uterus at 30 mg/kg, po administered twice daily via gavage for 5 days and measured post last dose. The series is classed as organism-based. Particulars: in vivo, 120 h, time 5 day. The method, boiled down:
as §4

A short description of series [18]: Drug level in Swiss mouse kidney at 30 mg/kg, po administered twice daily via gavage for 5 days and measured post last dose by LC-MS/MS analysis. Format: ADME, organism-based. To be noted: time 5 day, read-out: Drug uptake. The method, boiled down: (§5)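 Female Swiss mice (n=3) given 30 mg/kg in 0.5% CMC/Tween 80 by oral gavage twice daily for 5 days, with two vehicle controls. After sacrifice, liver, kidney, lung, uterus and brain were collected, homogenized in water and solvent-extracted. Drug concentration (ng/g) measured by LC-MS/MS.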

The nature of series [19]: Drug level in Swiss mouse lung at 30 mg/kg, po administered twice daily via gavage for 5 days and measured post last dose by LC-MS/MS analysis. To be noted: time 5 day, read-out: Drug uptake. The series is classed as ADME, organism-based. Put shortly:
as §5

Series [20] in a line: Drug level in Swiss mouse uterus at 30 mg/kg, po administered twice daily via gavage for 5 days and measured post last dose by LC-MS/MS analysis. Format: ADME, organism-based. To be noted: time 5 day, read-out: Drug uptake. The method, boiled down:
as §5

In series [21] the test system is HCT-116. Kind of series: Antitumor activity against human HCT-116 cells xenografted in po dosed CD1 nude mouse assessed as reduction in tumor volume administered once daily for 21 days and measured at 3 days interval during compound dosing. Format: functional, organism-based. Particulars: dose mg/kg 2.5-20, time 21.0 day. Put shortly:
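Female CD1 nude mice bearing subcutaneous HCT116 xenografts, randomized at average tumor size 120–130 mm³, five per group. Dosed orally once daily at 2.5, 5, 10 or 20 mg/kg for 21 days alongside a vehicle control. Caliper measurement of tumor volume as (width² × length)/2, monitored every third day.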
For orientation: In xenograft studies the graft and the host belong to different species.

Series [22] addresses 3-phosphoinositide-dependent protein kinase 1 (Homo sapiens) (UniProt O15530). As to the kind of experiment: Inhibition of human PDK1 at 1 uM using fluorescently labeled peptide substrate measured after 3 hrs by microfluidic mobility shift assay relative to control.

Sequence of Voltage-gated inwardly rectifying potassium channel KCNH2 (Q12809 whole entry): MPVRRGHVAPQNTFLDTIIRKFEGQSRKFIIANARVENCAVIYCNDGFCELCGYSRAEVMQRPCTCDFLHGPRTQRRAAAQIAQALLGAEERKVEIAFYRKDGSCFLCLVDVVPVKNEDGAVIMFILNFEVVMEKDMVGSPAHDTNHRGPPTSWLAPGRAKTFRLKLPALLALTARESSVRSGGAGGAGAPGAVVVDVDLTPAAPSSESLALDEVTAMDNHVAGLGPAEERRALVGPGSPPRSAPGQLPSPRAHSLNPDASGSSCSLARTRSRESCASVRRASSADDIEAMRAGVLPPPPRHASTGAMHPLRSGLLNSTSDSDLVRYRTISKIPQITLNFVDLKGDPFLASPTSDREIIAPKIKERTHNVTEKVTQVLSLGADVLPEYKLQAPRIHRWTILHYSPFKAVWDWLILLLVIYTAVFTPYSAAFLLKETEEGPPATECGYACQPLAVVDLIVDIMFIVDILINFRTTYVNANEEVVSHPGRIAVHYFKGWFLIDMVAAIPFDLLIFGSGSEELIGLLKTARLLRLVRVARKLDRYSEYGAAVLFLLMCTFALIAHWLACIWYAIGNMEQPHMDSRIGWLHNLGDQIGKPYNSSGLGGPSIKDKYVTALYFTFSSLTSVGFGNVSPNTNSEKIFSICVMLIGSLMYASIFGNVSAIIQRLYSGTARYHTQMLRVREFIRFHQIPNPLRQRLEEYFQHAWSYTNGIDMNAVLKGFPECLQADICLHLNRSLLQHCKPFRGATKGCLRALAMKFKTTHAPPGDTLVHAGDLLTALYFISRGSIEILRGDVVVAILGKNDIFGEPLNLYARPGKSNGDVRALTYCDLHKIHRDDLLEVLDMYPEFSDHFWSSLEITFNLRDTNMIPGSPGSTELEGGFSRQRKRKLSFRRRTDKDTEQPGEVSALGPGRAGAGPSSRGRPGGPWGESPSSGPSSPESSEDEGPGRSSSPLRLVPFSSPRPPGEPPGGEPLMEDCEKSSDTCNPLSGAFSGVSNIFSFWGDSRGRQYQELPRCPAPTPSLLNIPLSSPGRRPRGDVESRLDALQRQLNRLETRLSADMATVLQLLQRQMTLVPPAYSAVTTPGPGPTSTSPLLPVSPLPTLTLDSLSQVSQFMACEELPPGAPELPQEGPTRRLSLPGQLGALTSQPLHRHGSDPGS
Sequence of 3-phosphoinositide-dependent protein kinase 1 (Homo sapiens) (O15530 whole entry, looked up): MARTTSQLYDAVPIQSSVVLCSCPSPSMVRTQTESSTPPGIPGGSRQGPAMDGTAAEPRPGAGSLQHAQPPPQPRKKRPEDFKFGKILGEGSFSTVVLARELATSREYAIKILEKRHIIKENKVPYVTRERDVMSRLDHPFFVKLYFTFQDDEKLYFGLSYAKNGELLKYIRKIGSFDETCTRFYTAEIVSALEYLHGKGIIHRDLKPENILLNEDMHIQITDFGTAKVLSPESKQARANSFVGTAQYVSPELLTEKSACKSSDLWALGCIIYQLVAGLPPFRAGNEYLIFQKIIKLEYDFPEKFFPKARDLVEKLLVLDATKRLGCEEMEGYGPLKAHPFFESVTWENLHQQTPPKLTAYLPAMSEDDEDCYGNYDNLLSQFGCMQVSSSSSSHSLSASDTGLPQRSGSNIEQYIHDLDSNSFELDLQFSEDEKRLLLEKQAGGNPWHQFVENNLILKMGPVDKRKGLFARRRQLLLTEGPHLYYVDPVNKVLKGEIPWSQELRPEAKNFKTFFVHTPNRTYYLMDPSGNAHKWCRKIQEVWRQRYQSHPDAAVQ
Sequence of Phosphatidylinositol 4,5-bisphosphate 3-kinase catalytic subunit beta isoform (Homo sapiens) (P42338 whole entry, looked up, canonical isoform): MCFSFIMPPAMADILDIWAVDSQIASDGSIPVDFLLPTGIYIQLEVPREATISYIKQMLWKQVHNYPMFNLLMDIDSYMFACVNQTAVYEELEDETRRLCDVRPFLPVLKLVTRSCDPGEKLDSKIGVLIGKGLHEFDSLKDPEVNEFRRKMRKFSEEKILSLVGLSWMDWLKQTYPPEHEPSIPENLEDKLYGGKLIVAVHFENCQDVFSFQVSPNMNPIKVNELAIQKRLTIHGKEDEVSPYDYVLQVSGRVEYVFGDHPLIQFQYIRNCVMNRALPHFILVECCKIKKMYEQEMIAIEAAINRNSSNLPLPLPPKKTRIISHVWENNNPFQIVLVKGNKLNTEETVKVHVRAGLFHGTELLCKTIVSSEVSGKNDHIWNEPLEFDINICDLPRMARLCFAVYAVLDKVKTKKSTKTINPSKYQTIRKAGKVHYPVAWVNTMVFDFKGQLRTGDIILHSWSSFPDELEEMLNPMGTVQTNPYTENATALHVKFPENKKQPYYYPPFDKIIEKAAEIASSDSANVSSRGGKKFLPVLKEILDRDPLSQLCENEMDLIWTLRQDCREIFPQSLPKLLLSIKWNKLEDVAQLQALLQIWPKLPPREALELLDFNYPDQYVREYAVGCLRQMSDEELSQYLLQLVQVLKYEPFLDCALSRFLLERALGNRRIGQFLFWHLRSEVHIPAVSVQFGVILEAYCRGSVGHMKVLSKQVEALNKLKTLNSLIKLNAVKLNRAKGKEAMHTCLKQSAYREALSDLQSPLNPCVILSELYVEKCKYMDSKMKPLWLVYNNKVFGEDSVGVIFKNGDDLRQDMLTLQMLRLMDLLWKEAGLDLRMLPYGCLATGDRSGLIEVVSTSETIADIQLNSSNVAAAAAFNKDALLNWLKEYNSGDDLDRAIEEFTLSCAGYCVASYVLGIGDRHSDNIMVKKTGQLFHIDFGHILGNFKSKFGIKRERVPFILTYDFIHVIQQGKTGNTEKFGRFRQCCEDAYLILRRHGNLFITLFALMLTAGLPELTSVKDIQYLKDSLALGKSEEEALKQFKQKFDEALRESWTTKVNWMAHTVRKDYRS
Sequence of Cytochrome P450 3A4 (P08684 whole entry, canonical isoform): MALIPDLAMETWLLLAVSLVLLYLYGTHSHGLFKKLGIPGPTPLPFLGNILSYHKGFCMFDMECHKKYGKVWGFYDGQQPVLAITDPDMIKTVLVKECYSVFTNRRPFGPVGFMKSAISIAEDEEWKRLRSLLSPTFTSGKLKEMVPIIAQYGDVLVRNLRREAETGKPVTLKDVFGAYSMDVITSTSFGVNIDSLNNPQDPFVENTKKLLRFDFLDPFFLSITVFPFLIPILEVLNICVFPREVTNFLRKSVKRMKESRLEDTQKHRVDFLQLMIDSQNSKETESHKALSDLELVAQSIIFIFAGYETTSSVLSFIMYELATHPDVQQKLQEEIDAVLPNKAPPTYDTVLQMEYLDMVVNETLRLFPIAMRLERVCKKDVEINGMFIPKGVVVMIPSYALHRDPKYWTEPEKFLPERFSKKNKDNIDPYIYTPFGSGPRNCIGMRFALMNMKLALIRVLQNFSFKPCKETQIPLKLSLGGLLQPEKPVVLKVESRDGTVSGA

For `CN(C)C(=O)c1ccc(Oc2nc(-c3cnc(N)s3)nc(N3CCOCC3)n2)cc1`, the AUC – broadly, concentration integrated over time – in series [1] turned out to be 32.1 µM·h. For the same compound, the half-life in [2] was 2.7 h; in series [11], 2.52 h. Further, in series [3], the “inhibition (INH)” value is recorded as “Not Active”. Further, the IC50 (usually the concentration that gives 50% inhibition) in series [4] was over 10 µM. The inhibition – broadly, the relative decrease from the control value, in per cent – in [5] is 42%; in series [6], -3%; in series [7], 89%; in series [22] it was -1%. In series [8], the highest level (Cmax) was 5.01 µM. Also, the Tmax (as a rule, the time at which the peak concentration occurs) in [9] came out at 1.33 h; in series [10] it was 1.67 h. The Activity entry is reported as “Toxic” in series [12]; “Non-Toxic” in series [13]; “Non-Toxic” in series [14]; “Non-Toxic” in series [15]; “Non-Toxic” in series [16]; “Non-Toxic” in [17]. Further, the Activity entry in [21] was “Dose-dependent effect”. Besides, the concentration at 120 h in series [18] is 160 ng/g; in series [19], 50 ng/g; in series [20], 10 ng/g.
